High-throughput results (PubChem BioAssay)
CSC inhib – cancer stem cell inhibition | actives 1.1% (n = 300,000) | inhibition, % at 7.5 µM | cancer stem cell-like cells viability, luminescence | AID 2717; in the data active = inhibition above about 75%; inconclusive = no clear call, values can overlap the other calls; tested in HMLE shEcad cells
SKKanGAS inh – inhibitors of SKKanGAS S. pyogenes growth in kanamycin (SK-promoter or general growth effect); inhibition, % at 7.5 µM; BacTiter-Glo, 6 h; actives 1.3% (n = 300,000); AID 1662;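 active = mean replicate score, as percent of positive control median, at least 50; inconclusive = mean below 50 but one replicate at or above 50; inactive = mean and every replicate below 50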;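 also: strain carries kanamycin resistance gene driven by streptokinase promoter and grows in 40 µg/ml kanamycin; loss of luminescence reflects streptokinase promoter inhibition or plain growth inhibition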
Mdm2 MdmX PPI – disrupts the human Mdm2-MdmX interaction. O15151+Q00987. SaOS-2 split-luciferase Mdm2/MdmX complementation, luminescence. inhibition, % at 8 µM. actives 3% (n = 330,000). AID 485346;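 active = inhibition of at least 50% at 8 µM in the primary screen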
Target sequence (O15151 whole entry, looked up): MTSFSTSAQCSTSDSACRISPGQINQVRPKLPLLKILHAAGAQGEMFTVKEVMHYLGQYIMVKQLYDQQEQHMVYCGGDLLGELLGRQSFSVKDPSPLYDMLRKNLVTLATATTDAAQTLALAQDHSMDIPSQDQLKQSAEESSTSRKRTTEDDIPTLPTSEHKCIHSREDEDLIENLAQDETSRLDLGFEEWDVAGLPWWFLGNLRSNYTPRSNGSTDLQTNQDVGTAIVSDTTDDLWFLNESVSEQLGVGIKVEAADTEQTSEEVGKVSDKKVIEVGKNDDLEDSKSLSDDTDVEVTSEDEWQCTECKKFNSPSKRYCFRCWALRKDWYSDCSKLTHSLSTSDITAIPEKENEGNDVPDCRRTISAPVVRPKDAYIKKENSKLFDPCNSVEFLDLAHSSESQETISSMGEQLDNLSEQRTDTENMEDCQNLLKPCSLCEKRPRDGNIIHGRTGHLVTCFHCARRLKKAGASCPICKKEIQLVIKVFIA
Target sequence (Q00987 whole entry, looked up): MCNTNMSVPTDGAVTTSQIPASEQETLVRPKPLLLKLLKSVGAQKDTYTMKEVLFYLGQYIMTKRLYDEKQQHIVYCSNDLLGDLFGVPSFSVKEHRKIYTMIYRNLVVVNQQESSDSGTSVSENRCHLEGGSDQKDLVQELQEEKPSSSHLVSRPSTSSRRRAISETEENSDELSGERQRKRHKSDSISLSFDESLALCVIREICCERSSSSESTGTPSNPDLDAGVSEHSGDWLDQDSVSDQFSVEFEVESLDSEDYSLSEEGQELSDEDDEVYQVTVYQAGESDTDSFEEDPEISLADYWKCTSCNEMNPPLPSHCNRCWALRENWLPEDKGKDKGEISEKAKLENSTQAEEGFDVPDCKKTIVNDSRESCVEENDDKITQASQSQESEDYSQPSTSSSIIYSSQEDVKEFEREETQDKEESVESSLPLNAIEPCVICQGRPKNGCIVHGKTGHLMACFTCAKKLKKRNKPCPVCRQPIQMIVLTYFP
T cruzi inh – blocks replication of Trypanosoma cruzi | T. cruzi beta-gal in NIH3T3, luminescence, 90 h | inhibition, % (test concentration not listed) | actives 1.4% (n = 300,000);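 active = mean inhibition across valid replicates above about 55%, limit read from the data; inconclusive = mean below that limit but half or more replicates reach it; inactive = mean below it, under half of replicates reach it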;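 also: signal also drops with host cell toxicity which is not excluded here; higher percent means less beta-gal luminescence so fewer parasites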
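Read-out: Parasite load inhibition, % | Test system: Mouse NIH/3T3 fibroblasts infected with β-gal-expressing T. cruzi Tulahuen C4 | Amount: 5,000 cells/well | Medium: DMEM, 2% fetal bovine serum | Signal: GalScreen β-gal luminescence, detergent lysis, 60 min | Timing: 3 h attach, ≥90 h co-culture | Also added: Tulahuen C4 trypomastigotes, 5000/well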
Calb FLC – affects C. albicans growth with fluconazole; C. albicans CaCi-2 (fluconazole-resistant clinical isolate) + fluconazole, Alamar Blue growth, 48 h; growth inhibition, % (no concentration beside the values); actives 0.57% (n = 300,000); AID 1979;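 active = growth inhibition above about 58% in most replicates, limit read from the data, passing the limit was not always enough; inconclusive = exactly half the replicates above a set limit; inactive = most replicates below a set limit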;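 also: all wells also contain fluconazole at 8 µg/ml as a sub-toxic cotreatment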
Beta cell apopt – beta cell apoptosis inhibition; AID 435005; protection from apoptosis, % (no concentration beside the values); actives 0.8% (n = 300,000); INS-1E cytokine-induced death, ATP luminescence, 48 h; percent of positive-control rescue, neutral wells zero;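 active = Every replicate reaches about 75%, or at least half do and their mean reaches it too, limit read from the data; inconclusive = At least half of replicates reach the limit but their mean does not; inactive = Under half of replicates reach the limit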;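 also: higher means more ATP so stronger rescue from cytokine killing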
Mdm2-MdmX conf – human Mdm2/MdmX binding inhibition, confirmed; AID 489028; luminescent assay; shares compounds with Mdm2 MdmX PPI; inhibition, % at 8 µM; actives 55% (n = 10,000); in the data active = inhibition above about 40%
FLuc counter – full-length luciferase inhibition in Mdm2/MdmX counter-screen; shares compounds with Mdm2 MdmX PPI; SaOS-2 full-length luciferase counterscreen, luminescence; inhibition, % at 8 µM; actives 77% (n = 6,200);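 active = mean inhibition at 8 µM reaching about 37%, which flags the compound as non-specific, limit read from the data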;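 also: p53-null SaOS-2 cells with luciferase driven by a doxycycline-inducible promoter; compound on cells about two nights before reading with doxycycline added after day one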
Of the large screens only hits and unclear results are named; the others gave an inactive call (follow-up assays come after a bar, where shown). In the library only some 5.7% were active in any assay of this set; here they are far more common.

COc1ccc(OC)c(NC(=O)c2ccc(NC(C)=O)cc2)c1	none
CC(C)C(=O)Nc1cccc(NC(=S)NC(=O)c2ccccc2Cl)c1	none
Cc1ccc(-n2ncc(C(=O)Nc3ccc(Cl)cc3)c2C2CCNCC2)cc1C	Mdm2 MdmX PPI 61 | Mdm2-MdmX conf 54 | FLuc counter 77
C[C@]12c3[nH]c4cc(-c5ccco5)ccc4c3CCN1C(=O)[C@@H](CC(=O)NCc1cccc(C(F)(F)F)c1)C[C@@H]2C(=O)N1CCCCC1	Mdm2 MdmX PPI 85 (no result: CSC inhib, SKKanGAS inh, T cruzi inh, Calb FLC, Beta cell apopt) | Mdm2-MdmX conf inactive
CCOC(=O)CSc1nnc(-c2cc(OC)c(OC)c(OC)c2)o1	none
CCC(C)c1ccc(NC(=S)N2CCN(S(C)(=O)=O)CC2)cc1 (configuration not stated)	none
O=C(Nc1nc2ccc(Cl)cc2s1)c1ccc(N2CCCCC2)c([N+](=O)[O-])c1	Mdm2 MdmX PPI 61 | Mdm2-MdmX conf 42 | FLuc counter 54
CCOc1ccc(CNC(=O)Cn2nc(C)n3nc(-c4ccccc4)cc3c2=O)cc1	Mdm2 MdmX PPI 97 | Mdm2-MdmX conf inactive
Cn1nc([N+](=O)[O-])nc1S(C)(=O)=O	none (no result: CSC inhib, Beta cell apopt)
CCN1CCN(c2ccc(S(=O)(=O)N3CCCCC3)cc2NC(=O)COc2cc(C)ccc2Cl)CC1	none
O=C(CN1C(=O)NC2(CCCCCCC2)C1=O)Nc1ccc(Cl)cc1	none (no result: CSC inhib, SKKanGAS inh, T cruzi inh, Calb FLC)
CCOC(=O)c1sc(NC(=O)c2cc(-c3ccc(C)cc3)nc3ccccc23)c(C#N)c1C	SKKanGAS inh inconclusive, Mdm2 MdmX PPI 76.0 | Mdm2-MdmX conf 92.5 | FLuc counter 50.3
NCC12CC3CC(C1)CC(c1ccc(Br)cc1)(C3)C2	Mdm2 MdmX PPI 72 | Mdm2-MdmX conf inactive
CC(=O)c1c2c3c(c(Br)ccc3n(C)c1=O)C(=O)c1ccccc1-2	none
COc1ccc(/C=C(\NC(=O)c2ccccc2)C(=O)NCc2ccco2)cc1OC	none
Oc1c(Cl)cc(Cl)cc1/C=N/Nc1ncc(Br)cn1	Mdm2 MdmX PPI 67, Beta cell apopt 86 | Mdm2-MdmX conf 69 | FLuc counter inactive
Brc1cccc(CNCC2CCCO2)c1 (configuration not stated)	none
CCOc1ncccc1C(=O)Nc1ccc(C(=O)Nc2ccc(OC)cc2)cc1	Mdm2 MdmX PPI 72 (no result: CSC inhib, SKKanGAS inh, T cruzi inh, Calb FLC) | Mdm2-MdmX conf inactive
C[C@H]1c2cccc(O)c2C(O)=C2C(=O)C3(O)C(O)=C(C(N)=O)C(=O)[C@@H](N(C)C)[C@@H]3[C@@H](O)[C@@H]21 (some centres not stated)	none (no result: SKKanGAS inh, T cruzi inh, Calb FLC)
Nc1nonc1-n1nnc(C(=O)N/N=C/c2cccc(O)c2)c1CN1CCCC1	none (no result: SKKanGAS inh, T cruzi inh)
Oc1ccccc1/C=N/[n+]1ccccc1	Mdm2 MdmX PPI 52.6 | Mdm2-MdmX conf 52.9 | FLuc counter 120.6
COC(=O)CSc1ncnc2scc(-c3ccccc3)c12	none
Cc1oc(-c2cc(Cl)cc(Cl)c2)cc1C(=O)NCCc1ccccc1	SKKanGAS inh 50.6
COCCC1CCCCN1Cc1cn(-c2ccccc2)nc1-c1ccc2c(c1)OCO2 (configuration not stated)	none
COc1ccc(CSc2nnc(-c3ccncc3)n2C)cc1F	none (no result: Calb FLC)
Cc1cccn2c(=O)c3cc(C(=O)NCCN4CCOCC4)c(=N)n(Cc4ccc(F)cc4)c3nc12	Mdm2 MdmX PPI 81 | Mdm2-MdmX conf 78 | FLuc counter inactive
COc1ccc(NC(=O)c2ccc3c(c2)n(C)c(=O)n3C)cc1	Mdm2 MdmX PPI 52 (no result: Beta cell apopt) | Mdm2-MdmX conf inactive
